Measurements published in publication PMC4358770 (Journal of medicinal chemistry, 2010).

What was measured:
[1] = target: T1, NTPDase2 (Homo sapiens, UniProt Q9Y5L3); test: NTPDase2 hydrolysis assay; format: in vitro ADME; details: 100 μM ATP (100% reference)
T1 sequence (Q9Y5L3 1-495): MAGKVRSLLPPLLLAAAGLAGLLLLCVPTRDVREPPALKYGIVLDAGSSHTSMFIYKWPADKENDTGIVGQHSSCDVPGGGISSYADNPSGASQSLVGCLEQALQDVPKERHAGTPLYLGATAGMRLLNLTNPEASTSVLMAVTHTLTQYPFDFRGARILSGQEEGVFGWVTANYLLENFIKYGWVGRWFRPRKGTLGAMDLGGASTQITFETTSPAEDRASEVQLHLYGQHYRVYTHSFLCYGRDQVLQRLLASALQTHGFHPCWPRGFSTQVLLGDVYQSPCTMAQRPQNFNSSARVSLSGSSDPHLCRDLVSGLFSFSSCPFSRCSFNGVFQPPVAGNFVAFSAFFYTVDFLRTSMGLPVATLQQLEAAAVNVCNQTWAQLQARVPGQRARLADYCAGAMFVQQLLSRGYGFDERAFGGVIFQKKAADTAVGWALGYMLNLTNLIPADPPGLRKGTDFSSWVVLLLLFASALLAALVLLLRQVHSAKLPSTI
Summary of the method: (§1)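 Enzymes were transiently expressed in COS-7 cells. Crude protein extracts were made by sonication, 300g clearing at 4 °C and storage at −80 °C, with protein measured by Bradford. Extract was preincubated 3 min at 37 °C in Tris-Ringer buffer, pH 7.4. […] Activity of untransfected-cell extract was subtracted.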

[2] = target: T2, NTPDase8 (Homo sapiens, UniProt Q5MY95); test: NTPDase8 hydrolysis assay; format: in vitro ADME; details: 100 μM ATP (100% reference)
T2 sequence (Q5MY95 1-495): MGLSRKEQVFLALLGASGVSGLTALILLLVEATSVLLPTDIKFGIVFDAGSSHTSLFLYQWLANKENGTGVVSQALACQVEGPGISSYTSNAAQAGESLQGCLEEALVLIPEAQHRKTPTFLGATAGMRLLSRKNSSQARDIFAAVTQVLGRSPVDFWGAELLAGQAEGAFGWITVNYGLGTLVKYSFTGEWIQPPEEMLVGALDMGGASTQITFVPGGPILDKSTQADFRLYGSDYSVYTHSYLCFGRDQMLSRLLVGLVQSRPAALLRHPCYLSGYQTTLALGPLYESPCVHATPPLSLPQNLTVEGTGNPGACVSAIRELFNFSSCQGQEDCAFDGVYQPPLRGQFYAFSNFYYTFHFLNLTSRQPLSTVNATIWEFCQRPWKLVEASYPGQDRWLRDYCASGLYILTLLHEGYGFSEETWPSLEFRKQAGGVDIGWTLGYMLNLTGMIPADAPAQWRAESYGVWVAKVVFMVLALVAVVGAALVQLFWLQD
Summary of the method: as §1

[3] = target: T3, human NPP1 (Homo sapiens, UniProt P22413); test: NPP1 hydrolysis assay; format: in vitro ADME; details: 100 μM ATP (100% reference)
T3 sequence (P22413 1-925): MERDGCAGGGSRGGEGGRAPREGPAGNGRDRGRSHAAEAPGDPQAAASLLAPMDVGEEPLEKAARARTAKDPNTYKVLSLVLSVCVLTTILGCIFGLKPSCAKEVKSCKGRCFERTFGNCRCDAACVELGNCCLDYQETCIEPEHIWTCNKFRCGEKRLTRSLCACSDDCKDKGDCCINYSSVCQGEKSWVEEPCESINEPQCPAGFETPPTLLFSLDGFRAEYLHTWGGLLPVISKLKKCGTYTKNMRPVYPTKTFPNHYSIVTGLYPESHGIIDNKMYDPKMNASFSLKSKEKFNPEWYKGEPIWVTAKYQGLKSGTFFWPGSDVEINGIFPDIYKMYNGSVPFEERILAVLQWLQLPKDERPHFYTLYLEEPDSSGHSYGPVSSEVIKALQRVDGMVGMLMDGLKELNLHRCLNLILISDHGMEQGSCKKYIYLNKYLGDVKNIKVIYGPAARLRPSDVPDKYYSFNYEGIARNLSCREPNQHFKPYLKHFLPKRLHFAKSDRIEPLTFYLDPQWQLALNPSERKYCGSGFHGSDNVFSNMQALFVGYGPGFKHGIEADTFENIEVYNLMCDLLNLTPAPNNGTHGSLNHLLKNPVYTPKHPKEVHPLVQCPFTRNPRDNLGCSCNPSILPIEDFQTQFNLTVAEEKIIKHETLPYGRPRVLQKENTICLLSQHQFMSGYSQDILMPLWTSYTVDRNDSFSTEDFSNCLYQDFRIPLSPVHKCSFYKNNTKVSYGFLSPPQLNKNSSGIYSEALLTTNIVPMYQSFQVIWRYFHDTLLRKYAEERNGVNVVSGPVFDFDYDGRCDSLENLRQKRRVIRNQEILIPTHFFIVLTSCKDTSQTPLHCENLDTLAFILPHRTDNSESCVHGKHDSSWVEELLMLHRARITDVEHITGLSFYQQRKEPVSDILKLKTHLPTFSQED

[4] = pKa and ionization of the terminal phosphate/phosphonate; format: physicochemical; details: pH 7.4, terminal phosphate/phosphonate
[5] = cited from earlier work
[6] = test system: rabbit IOP; details: topically applied to New Zealand white rabbits; cited from earlier work
[7] = target: alkaline phosphatase (Bos taurus, UniProt P19111); test: Hydrolysis by alkaline phosphatase; details: bovine, calf intestine alkaline phosphatase, pH 9.8
[8] = target: calf intestine alkaline phosphatase (Bos taurus, UniProt P19111); test: Hydrolysis by alkaline phosphatase; details: 0.2 mg analogue/77.5 μL, 12.5 units of AP, 37 °C, 3 h
calf intestine alkaline phosphatase, sequence (P19111 20-533): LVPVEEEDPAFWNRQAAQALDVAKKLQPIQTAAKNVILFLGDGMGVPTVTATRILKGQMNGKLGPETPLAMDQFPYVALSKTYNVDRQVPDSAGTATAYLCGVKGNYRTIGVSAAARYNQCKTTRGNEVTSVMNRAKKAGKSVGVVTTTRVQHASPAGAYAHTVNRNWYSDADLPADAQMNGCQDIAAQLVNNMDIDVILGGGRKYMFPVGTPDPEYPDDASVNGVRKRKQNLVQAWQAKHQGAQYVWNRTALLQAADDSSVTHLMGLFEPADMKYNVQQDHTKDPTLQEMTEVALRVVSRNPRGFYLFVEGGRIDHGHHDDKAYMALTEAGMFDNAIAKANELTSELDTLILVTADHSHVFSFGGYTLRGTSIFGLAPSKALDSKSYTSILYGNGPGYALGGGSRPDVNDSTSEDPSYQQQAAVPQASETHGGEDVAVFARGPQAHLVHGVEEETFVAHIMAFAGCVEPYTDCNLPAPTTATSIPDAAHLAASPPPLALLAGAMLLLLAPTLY

alkaline phosphatase, sequence (P19111 20-533): as above

## Nc1ncnc2c1ncn2[C@@H]1O[C@H](COP(=O)(O)OP(=O)(O)OP(=O)(O)O)[C@@H](O)[C@H]1O [ATP]
[1]
  hydrolysis rate by NTPDase2: 1006 ± 60 nmol Pi·min^−1·mg protein^−1
[2]
  hydrolysis rate by NTPDase8: 229 ± 20 nmol Pi·min^−1·mg protein^−1
[3]
  hydrolysis rate by NPP1: 619 nmol nucl·min^−1·mg protein^−1
[4]
  fraction ionized at physiological pH: 91%
[5]
  t1/2 in human blood serum: 3.6 h
[6]
  effect on IOP (increase or reduction): reduced
[7]
  half-life at 2.58 mg/mL: 84 min
[8]
  degradation by alkaline phosphatase after 3 h: 96%
